From ChEMBL document CHEMBL1142158, “Antibacterial activity and mechanism of action of a novel anilinouracil-fluoroquinolone hybrid compound” (Antimicrob Agents Chemother, 2007)
≈ marks a conversion by molar mass, not a printed value. Calls of active or inactive are those of the source. No cut-off for these calls is given here.

Assays:
Streptococcus pneumoniae [1] = experiment: Antibacterial activity against penicillin-resistant Streptococcus pneumoniae 700673; type: functional
Outline: (§1)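 Streptococci tested by CLSI broth microdilution in Mueller-Hinton broth with 5% defibrinated horse blood, log-phase inoculum at 1 x 10^5 CFU/ml. Incubated 37°C with shaking, 16 to 20 h, in 5% humidified CO2. Compounds at 1% DMSO final. MIC is the lowest concentration without growth by OD600. Quadruplicate; highest MIC reported.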

[2] = Inhibition of Bacillus subtilis topoisomerase 4
Escherichia coli [3] = experiment: Antibacterial activity against Escherichia coli J53; type: functional
Staphylococcus aureus [4] = experiment: Antibacterial activity against Staphylococcus aureus 25923; type: functional
Outline: (§2)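 Broth microdilution per CLSI with modified incubation. Log-phase cultures in cation-adjusted Mueller-Hinton broth, seeded at 1 x 10^5 CFU/ml. Compounds from DMSO stocks, 1% DMSO final. Incubated 37°C, 16 to 20 h, shaken. Growth read as OD600. MIC is the lowest concentration with no apparent growth. Run in quadruplicate; highest value reported.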

Enterococcus faecalis [5] = experiment: Antibacterial activity against vancomycin-resistant Enterococcus faecalis 51299; type: functional; outline: as §2
[6] = tested on: Stenotrophomonas maltophilia; experiment: Antibacterial activity against Stenotrophomonas maltophilia 13637; type: functional
Staphylococcus aureus [7] = experiment: Antibacterial activity against mupirocin-sensitive Staphylococcus aureus 2529; type: functional
Enterococcus faecium [8] = experiment: Antibacterial activity against Enterococcus faecium 19434; type: functional; outline: as §2
Staphylococcus aureus [9] = experiment: Antibacterial activity against ciprofloxacin-resistant Staphylococcus aureus Smith; type: functional; outline: as §2
Streptococcus pneumoniae [10] = experiment: Antibacterial activity against penicillin-resistant Streptococcus pneumoniae 700677; type: functional; outline: as §1
Bacillus thuringiensis [11] = experiment: Antibacterial activity against Bacillus thuringiensis 33679; type: functional
Staphylococcus aureus [12] = experiment: Antibacterial activity against Staphylococcus aureus Smith 13709; type: functional; outline: as §2
Bacillus subtilis [13] = experiment: Antibacterial activity against Bacillus subtilis BD54; type: functional
[14] = Cytotoxicity against human MRC5 cells; type: cell-based
Outline: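 MRC-5 human diploid fibroblasts, 4 x 10^3 cells per well, exposed to compound from DMSO stock (final 1%) in minimal essential medium with 10% fetal calf serum for 72 h at 37°C beside a DMSO-only control.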

Bacillus cereus [15] = experiment: Antibacterial activity against Bacillus cereus 4342; type: functional
Klebsiella pneumoniae = experiment: Antibacterial activity against Klebsiella pneumoniae 5657; type: functional
Bacillus subtilis [16] = experiment: Inhibition of DNA synthesis in Bacillus subtilis BD54; type: functional, organism-based
Outline: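 B. subtilis BD54 grown to log phase in C plus 50 medium; compound in DMSO added with [8-3H]adenine at time zero, at 5x or 1x MIC; samples over time. DNA = alkali-insensitive TCA-insoluble label; RNA = total TCA-insoluble minus DNA. Effect judged against diluent-control incorporation.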

Streptococcus pneumoniae [17] = experiment: Antibacterial activity against penicillin-resistant Streptococcus pneumoniae 700671; type: functional; outline: as §1
Escherichia coli [18] = experiment: Antibacterial activity against ciprofloxacin-resistant Escherichia coli XL1-Blue; type: functional; outline: as §2
Staphylococcus aureus [19] = experiment: Antibacterial activity against HB-EMAU-resistant Staphylococcus aureus Smith; type: functional; outline: as §2
Enterococcus faecalis [20] = experiment: Antibacterial activity against vancomycin-resistant Enterococcus faecalis 51575; type: functional; outline: as §2
Streptococcus pneumoniae [21] = experiment: Antibacterial activity against Streptococcus pneumoniae 49619; type: functional; outline: as §1
[22] = Therapeutic index, CC50 for MRC5 cells/MIC for Staphylococcus aureus Smith; type: cell-based; conditions: human
Enterococcus faecalis [23] = experiment: Antibacterial activity against vancomycin-resistant Enterococcus faecalis 700802; type: functional; outline: as §2
Enterococcus faecium [24] = experiment: Antibacterial activity against vancomycin and linezolid-resistant Enterococcus faecium F118; type: functional; outline: as §2
Staphylococcus aureus [25] = experiment: Antibacterial activity against HB-EMAU-resistant and ciprofloxacin-resistant Staphylococcus aureus Smith; type: functional; outline: as §2
[26] = Inhibition of Bacillus subtilis gyrase
Enterococcus faecalis [27] = experiment: Antibacterial activity against Enterococcus faecalis 29212; type: functional; outline: as §2
Streptococcus pneumoniae [28] = experiment: Antibacterial activity against penicillin-resistant Streptococcus pneumoniae 700674; type: functional; outline: as §1
Streptococcus pneumoniae [29] = experiment: Antibacterial activity against penicillin-resistant Streptococcus pneumoniae 700670; type: functional; outline: as §1
Staphylococcus aureus [30] = experiment: Antibacterial activity against methicillin-resistant Staphylococcus aureus B42876; type: functional; outline: as §2
Pseudomonas aeruginosa = experiment: Antibacterial activity against Pseudomonas aeruginosa 27853; type: functional
Staphylococcus aureus [31] = experiment: Antibacterial activity against Staphylococcus aureus Smith in presence of 10% FCS; type: functional
Staphylococcus aureus [32] = experiment: Antibacterial activity against mupirocin-resistant Staphylococcus aureus 777; type: functional; outline: as §2
Bacillus anthracis = experiment: Antibacterial activity against Bacillus anthracis Sterne; type: functional
Streptococcus pyogenes = experiment: Antibacterial activity against Streptococcus pyogenes 12344; type: functional
Bacillus thuringiensis [33] = experiment: Antibacterial activity against Bacillus thuringiensis 10792; type: functional
Bacillus cereus [34] = experiment: Antibacterial activity against Bacillus cereus 6464; type: functional
Staphylococcus aureus [35] = experiment: Antibacterial activity against methicillin-resistant Staphylococcus aureus 1094; type: functional; outline: as §2
Staphylococcus aureus [36] = experiment: Antibacterial activity against methicillin-resistant Staphylococcus aureus 1132; type: functional; outline: as §2
Staphylococcus aureus [37] = experiment: Antibacterial activity against Staphylococcus aureus 1081; type: functional; outline: as §2
Staphylococcus aureus [38] = experiment: Antibacterial activity against methicillin-resistant Staphylococcus aureus 1123; type: functional; outline: as §2
Enterococcus faecium [39] = experiment: Antibacterial activity against vancomycin-resistant Enterococcus faecium 1644; type: functional; outline: as §2
Enterococcus faecium [40] = experiment: Antibacterial activity against vancomycin-resistant Enterococcus faecium B42762; type: functional; outline: as §2

Q: Which MIC (Streptococcus pneumoniae [1]) does the source give for `CC1CN(c2c(F)cc3c(=O)c(C(=O)O)cn(C4CC4)c3c2F)CCN1` (stereo unspecified) here?
A: 0.156 µg/mL (≈ 0.429 µM)

Q: And the IC50 [2]?
A: 4.2 µM

Q: What about the MIC (Escherichia coli [3]) of the same compound?
A: 0.01 µg/mL (≈ 0.0275 µM)

Q: And the MIC (Staphylococcus aureus [4])?
A: 0.156 µg/mL (≈ 0.429 µM)

Q: And the MIC (Enterococcus faecalis [5])?
A: 0.313 µg/mL (≈ 0.861 µM)

Q: And the MIC [6]?
A: 0.078 µg/mL (≈ 0.215 µM)

Q: And the MIC (Staphylococcus aureus [7])?
A: 80 µg/mL (≈ 220 µM)

Q: And the MIC (Enterococcus faecium [8])?
A: 10 µg/mL (≈ 27.5 µM)

Q: And the MIC (Staphylococcus aureus [9])?
A: 5 µg/mL (≈ 13.8 µM)

Q: What about the MIC (Streptococcus pneumoniae [10]) of the same compound?
A: 0.625 µg/mL (≈ 1.72 µM)

Q: And the MIC (Bacillus thuringiensis [11])?
A: 0.078 µg/mL (≈ 0.215 µM)

Q: And the MIC (Staphylococcus aureus [12])?
A: 0.078 µg/mL (≈ 0.215 µM)

Q: And the MIC (Bacillus subtilis [13])?
A: 0.039 µg/mL (≈ 0.107 µM)

Q: And the CC50 [14]?
A: > 80 µg/mL

Q: What about the MIC (Bacillus cereus [15]) of the same compound?
A: 0.078 µg/mL (≈ 0.215 µM)

Q: And the MIC (Klebsiella pneumoniae)?
A: 0.156 µg/mL (≈ 0.429 µM)

Q: And the Activity (Bacillus subtilis [16])?
A: Active

Q: And the MIC (Streptococcus pneumoniae [17])?
A: 0.313 µg/mL (≈ 0.861 µM)

Q: And the MIC (Escherichia coli [18])?
A: 40 µg/mL (≈ 110 µM)

Q: What about the MIC (Staphylococcus aureus [19]) of the same compound?
A: 0.078 µg/mL (≈ 0.215 µM)

Q: What about the MIC (Enterococcus faecalis [20]) of the same compound?
A: 0.313 µg/mL (≈ 0.861 µM)

Q: And the MIC (Streptococcus pneumoniae [21])?
A: 0.313 µg/mL (≈ 0.861 µM)

Q: And the selectivity ratio [22]?
A: > 1000

Q: What about the MIC (Enterococcus faecalis [23]) of the same compound?
A: 0.313 µg/mL (≈ 0.861 µM)

Q: What about the MIC (Enterococcus faecium [24]) of the same compound?
A: 80 µg/mL (≈ 220 µM)

Q: And the MIC (Staphylococcus aureus [25])?
A: 5 µg/mL (≈ 13.8 µM)

Q: And the IC50 [26]?
A: 5.6 µM

Q: And the MIC (Enterococcus faecalis [27])?
A: 0.313 µg/mL (≈ 0.861 µM)

Q: What about the MIC (Streptococcus pneumoniae [28]) of the same compound?
A: 0.625 µg/mL (≈ 1.72 µM)

Q: What about the MIC (Streptococcus pneumoniae [29]) of the same compound?
A: 0.313 µg/mL (≈ 0.861 µM)

Q: What about the MIC (Staphylococcus aureus [30]) of the same compound?
A: 80 µg/mL (≈ 220 µM)

Q: What about the MIC (Pseudomonas aeruginosa) of the same compound?
A: 0.313 µg/mL (≈ 0.861 µM)

Q: And the MIC (Staphylococcus aureus [31])?
A: 0.078 µg/mL

Q: What about the MIC (Staphylococcus aureus [32]) of the same compound?
A: 40 µg/mL (≈ 110 µM)

Q: And the MIC (Bacillus anthracis)?
A: 0.039 µg/mL (≈ 0.107 µM)

Q: What about the MIC (Streptococcus pyogenes) of the same compound?
A: 0.156 µg/mL (≈ 0.429 µM)

Q: And the MIC (Bacillus thuringiensis [33])?
A: 0.156 µg/mL (≈ 0.429 µM)

Q: What about the MIC (Bacillus cereus [34]) of the same compound?
A: 0.078 µg/mL (≈ 0.215 µM)

Q: And the MIC (Staphylococcus aureus [35])?
A: 20 µg/mL (≈ 55 µM)

Q: What about the MIC (Staphylococcus aureus [36]) of the same compound?
A: 0.156 µg/mL (≈ 0.429 µM)

Q: And the MIC (Staphylococcus aureus [37])?
A: 10 µg/mL (≈ 27.5 µM)

Q: What about the MIC (Staphylococcus aureus [38]) of the same compound?
A: 20 µg/mL (≈ 55 µM)

Q: And the MIC (Enterococcus faecium [39])?
A: 40 µg/mL (≈ 110 µM)

Q: What about the MIC (Enterococcus faecium [40]) of the same compound?
A: 40 µg/mL (≈ 110 µM)

Q: Which IC50 [2] does the source give for `CCn1cc(C(=O)O)c(=O)c2ccc(C)nc21` [NALIDIXIC ACID] here?
A: 1090 µM

Q: What about the IC50 [26] of the same compound?
A: 149 µM
